# Assay outcomes from PubChem BioAssay.
# The sample as a whole holds a higher share of hits than the screen did.
# Lipid droplet = modulators of hepatic lipid droplet formation | AML12 mouse hepatocytes, oleate lipid droplets, BODIPY imaging | inhibition, % at 6.5 µM | 240,000 tested, 0.4% active | AID 1656;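 active means lipid droplet intensity inhibited by at least 50%, with more than 500 cells counted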
#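 Test system: AML12 hepatocytes (mouse); reagent: oleate loading, 100 µM; dosing: one dose, 6.5 µM compound; incubation: overnight exposure; signal: fluorescence imaging, 20x objective, two fields per well; read-out basis: % inhibition of corrected integrated BODIPY droplet signal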
# Lmaj promast = inhibitors of Leishmania major promastigote growth. Leishmania major promastigotes, resazurin fluorescence viability. inhibition, % at 10 µM. 200,000 tested, 9% active. AID 1063; in the data active means inhibition above about 50%;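 further: promastigotes grown with compound for 44 hours at 28 °C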
# T cruzi repl = blocks replication of Trypanosoma cruzi; inhibition, % (no concentration beside the values); 300,000 tested, 1.4% active; T. cruzi beta-gal in NIH3T3, luminescence, 90 h;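 active means mean inhibition across valid replicates above about 55%, limit read from the data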;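 further: signal also drops with host cell toxicity which is not excluded here; 0% = plate median of DMSO wells and 100% = zero luminescence signal; higher percent means less beta-gal luminescence so fewer parasites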
#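 System: Mouse NIH/3T3 fibroblasts infected with β-gal-expressing T. cruzi Tulahuen C4 | Quantity: NIH/3T3 cells, 5,000 per well | Reagent: 5000 reporter trypomastigotes per well | Dosing: Compound pinned at 50 nL/well, DMSO | Schedule: 3 h host attachment, then at least 90 h co-culture | Detection: GalScreen luminescence, 60 min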
# MPTP inh = permeability transition pore inhibition. isolated mouse mitochondria, Ca2+ swelling absorbance, 30 min. 360,000 tested, 1.4% active. AID 602449. inhibition, % at 10 µM;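 active means inhibition of 50% or more, scaled per plate between neutral and stimulator controls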;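 further: 0% = DMSO wells given calcium and 100% = 1 mM EGTA wells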
# Redox H2O2 prof = compounds producing H2O2 with reducing agent – biochemical, NIH compound library profiling, artefact control for MLSCN library redox annotation, primary screen | DTT-dependent redox cycling H2O2, phenol red/HRP absorbance; 100% = 100 µM peroxide control, 0% = buffer | activation, % at 10 µM | 200,000 tested, 0.03% active | AID 878;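 active means activation of at least 50% relative to the plate's high and low controls in the primary single-dose screen; inactive means activation below 50%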;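 further: compound incubated with DTT at 0.8 mM final as the reducing agent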
# L major 1uM = L. major promastigote growth inhibition, 1 uM repeat | shares compounds with Lmaj promast | resazurin fluorescence, 48 h | inhibition, % at 1 µM | 1,100 tested, 13% active | AID 1258;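 active means inhibition above about 50% in both repeat tests, limit read from the data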
# The depositor's hits bear a star; ? = inconclusive; . = no result shown; ! = not active in a repeat.
SMILES,Lipid droplet,Lmaj promast,T cruzi repl,MPTP inh,Redox H2O2 prof,L major 1uM
C=C(C)C1Cc2c(C)nn(-c3cccc4ccccc34)c2C1 (stereo unspecified),23,61*,20,1,0,-29
OC[C@@H]1CN(Cc2ccco2)C[C@H](n2cnc3c(NCc4ccncc4)ncnc32)O1,.,.,.,0,.,.
CCOc1ccc(-c2noc(-c3cccnc3)n2)cc1OC,.,71*,-8,1,1,46
COc1ccc(CNS(=O)(=O)c2cn(C)c(=O)n(C)c2=O)cc1,-13,.,4,1,.,.
Cc1ccc(CN=C2Nc3ccccc3CS2)cc1,.,86*,33,1,0,17
O=C(COC(=O)c1ccc([N+](=O)[O-])o1)NCc1ccccc1,.,.,.,0,.,.
CCC(C)(c1nnnn1-c1c(C)cccc1C)N(N=O)c1ccccc1Cl (stereo unspecified),-28,100*,.,1,1,95*
NC(=S)Nn1c(CCC(=O)O)ccc1-c1ccccc1,0,66*,-19,-1,0,-17
N#Cc1c(NC(=O)C2CC(c3c(F)cccc3Cl)=NO2)sc2c1CCC2 (stereo unspecified),7,64*,7,-3,0,-10
CCc1ccc(/C=C2\CN(CC)Cc3c2nc2ccccc2c3C(=O)O)cc1,.,54*,-11,-3,2,-19
CCCn1c(N)c(C(=O)CSc2nnc(-c3ccoc3C)n2C)c(=O)n(C)c1=O,.,.,.,0,.,.
COc1cc(NC(=O)COc2ccc(-n3ccnc3)cc2)cc(OC)c1,-16,15,-4,-2,10,.
CN(c1ccccc1)S(=O)(=O)c1cc(C(=O)N2CCN(c3ccccn3)CC2)ccc1Cl,-26,90*,8,-1,0,-1
O=C(NCCc1cccs1)Nc1nnc([C@H]2C[C@H](O)[C@@H](CO)O2)s1,.,.,.,-1,.,.
COc1ccc(/C=C2\Sc3ccc(C(=O)NCCN4CCCCCC4)cc3N(C)C2=O)cc1,-5,.,21,2,.,.
CCCN(CCC)C(=S)NC(=O)c1ccc(Cl)cc1Cl,.,1,-13,-1,-4,.
CCOc1ccc(Cn2c3ccc(OC)cc3c3nc4ccccc4nc32)cc1,0,54*,.,1,0,-6
COc1cc(CNCC(C)C)cc(Br)c1OCC(=O)Nc1ccccc1,-11,100*,22,-6,0,45
Cc1nn(Cc2n[nH]c(=S)n2Cc2ccccc2)c(C)c1Cl,.,90*,0,1,2,-11
Cn1cccc1Cc1nnc(SCC(=O)Nc2ccc(F)cc2)n1CCc1ccccc1,3,56*,12,1,-2,-9
COc1ccccc1CN1CC(C(=O)N(C)Cc2[nH]c3ccccc3c2C)CCC1=O (stereo unspecified),-4,.,-1,-1,.,.
CC(=O)Nc1ccc(S(=O)(=O)NCc2nc(-c3cccc(C)c3)no2)cc1,2,.,10,-1,.,.
O=C(c1cc(COc2ccc(F)cc2Cl)on1)N1CCCC(OCc2cccnc2)C1 (stereo unspecified),-31,24,44,5,-1,.
COc1ccc(S(=O)(=O)N2CCOC2CNC(=O)C(=O)NCCN2CCOCC2)cc1C (stereo unspecified),-14,.,-1,-1,.,.
O=C(NCc1cccnc1)/C(=C/c1ccc(Cl)cc1)NC(=O)c1ccccc1,18,.,-9,-1,.,.
SMILES,Lipid droplet,Lmaj promast,T cruzi repl,MPTP inh,Redox H2O2 prof,L major 1uM
Cc1noc(C)c1C(=O)N1CCN(c2ccc(OCc3ccccc3)cc2)CC1,8,.,1,2,.,.
CCC(C)NCCCOc1ccc(C)cc1OC (stereo unspecified),-5,1,23,0,0,.
Cc1c(Cl)cccc1NS(=O)(=O)c1c(C(=O)N2CCOCC2)c(C)n(C)c1C,19,.,-5,1,.,.
Cc1ccc2c(c1)C1CN(C)CCC1N2C(=S)NC(=O)c1ccc(Br)cc1 (stereo unspecified),2,99*,64*,0,0,-7
COc1ccc(CC(=O)OC(C)CN2CCCC2)cc1 (stereo unspecified),0,100*,-13,0,0,-11
CN1CCN(S(=O)(=O)c2ccc(NC(=S)NC(=O)c3ccc(Cl)cc3)cc2)CC1,.,85*,.,3,-4,-8
O=C(NCc1cccnc1)C(=O)NCC(c1ccco1)N1CCN(c2ccc(F)cc2)CC1 (stereo unspecified),-3,48,12,19,0,.
Cc1ccccc1CN1CCN(S(=O)(=O)c2ccc(F)cc2)CC1,-10,40,17,0,0,.
CCn1cc(C(=O)NCCCN(CC(C)C)CC(C)C)c(=O)c2cc(S(=O)(=O)N3CCOCC3)ccc21,-30,.,-1,-2,.,.
CC(=O)NS(=O)(=O)c1ccc(NC(=O)[C@@H]2CCCN2S(=O)(=O)c2ccc(Cl)cc2)cc1,.,.,.,0,.,.
CC(=O)c1c(N)c(C#N)c(C)n1-c1ccc(Br)cc1,17,2,1,6,0,.
COCCN1C=C(C(=O)OC)C(c2ccc3c(c2)OCO3)C(C(=O)OC)=C1,.,7,3,0,0,.
CCOC(=O)c1ccc2ncc(C(=O)OCC)c(NCc3ccco3)c2c1,.,57*,29,0,2,2
CC(=O)NCCc1nc2cc(NC(=O)COc3ccc(C)cc3)ccc2n1C,1,.,-5,2,.,.
O=S(=O)(NC(=NCCc1ccc(Cl)cc1)c1ccccc1Cl)c1cccs1,2,100*,29,-1,-1,-5
C=CCOc1nc(N2CCCC2)nc(N2CCCC2)n1,8,96*,-4,0,2,-9
Cc1cc(C(F)(F)F)nc(SCC(=O)Nc2c(C)n(C)n(-c3ccccc3)c2=O)n1,-2,.,2,0,.,.
Cc1ccc(C(=O)Nc2cccc(C(=O)NC3CCCCC3)c2)cc1,-6,.,4,-1,.,.
CCOC(=O)C1=Nc2ccccc2C1=[N+]=[N-],-161,79*,30,0,1,46
COc1cc(C(=O)Nc2ccc(S(=O)(=O)N3CCOCC3)cc2)c([N+](=O)[O-])cc1OC,-1,3,-6,0,-2,.
COc1ccc(C(=O)NCC(=O)OCC(=O)Nc2sccc2C#N)cc1OC,1,-6,-5,0,0,.
COc1ccccc1NS(=O)(=O)c1cc(NC(=O)c2ccncc2)ccc1N1CCCC1,-28,4,38,-3,0,.
Cc1cc(/C=N/n2cnnc2)c(C)n1-c1cccc(Cl)c1,1,85*,3,0,1,12
CC[C@H](C)C(=O)O[C@H]1CCC=C2C=C[C@H](C)[C@H](CC[C@@H]3C[C@@H](O)CC(=O)O3)[C@H]21,27,76*,-2,-2,0,-6
O=C(O)CC1S/C(=N/N=C/C=C/c2ccccc2)NC1=O (stereo unspecified),-2,53*!,-10,-1,0,-12
Cc1ccc(C)c(N2CCN(C(=O)c3ccc(CSc4nc5ccncc5[nH]4)cc3)CC2)c1,0,89*,53,0,1,?
